Results taken from PubChem BioAssay AID2692 (The Scripps Research Institute Molecular Screening Center, 2010).
Activity calls are given as the source filed them. No rule for the calls is given here.

Test system: transient receptor potential cation channel subfamily N member 1 (TRPN1/NompC), zebrafish
Assay: TRPN1 current increase by agonists – whole-cell patch clamp, HEK293, selectivity assay for TRPML3 selective agonist project, late-stage follow-up (AID 2692)
Conditions: at 10 µM
Summary of the method: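 Assay system: TRPN1-expressing HEK293 cells / Medium: NaCl bath with 100 µM 2-APB, CsCl/BAPTA pipette / Dosing: compound at 10 µM only / Times: 10 ms steps, holding potential +10 mV / Technique: whole-cell patch clamp, voltage-step series −200 to +100 mV / Measure: capacitance-normalized current (per pF)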

current density at -80 mV	SMILES
-0.003 nA/pF (inactive)	CC1CCN(S(=O)(=O)c2ccc(C(C)C)cc2)CC1
-0.003 nA/pF (inactive)	CCOc1ccc(S(=O)(=O)N2CCCCCC2)c2ccccc12
-0.004 nA/pF (inactive)	Cc1ccc(S(=O)(=O)n2nccc2-c2c(-c3ccc(Cl)cc3)noc2C)cc1
